From ChEMBL document CHEMBL4665664, “Discovery of Orally Active Hydroxyethylamine Based SPPL2a Inhibitors” (ACS Med Chem Lett, 2019)
Activity calls are given as the source filed them. The calls are words filed in the database; no cut-off is given here.

Key:
[1] = Oral bioavailability in Balb/c mouse at 20 mg/kg by LC/MS/MS analysis; format: ADME, organism-based; details: in vivo
Procedure, shortened: (§1)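 Balb/c mice dosed 5 mg/kg i.v. and 20 mg/kg p.o. in PEG300/D5W (3:1); plasma concentration profile taken as mean of three animals; PK parameters derived from these profiles.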

[2] = Total plasma concentration in mouse at 30 mg/kg, po measured after 4 hrs by LC/MS/MS analysis; format: ADME, organism-based
Procedure, shortened: (§2)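 Single oral dose of 10, 30 or 100 mg/kg in PEG300/D5W (3:1); total plasma and spleen concentrations measured at termination, 4 h post-dose; reported as means ± SEM.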

[3] = Dose normalized AUC in Balb/c mouse at 20 mg/kg, po by LC/MS/MS analysis; format: ADME, organism-based; details: in vivo; procedure, shortened: as §1
[4] = target: T1, Signal peptide peptidase-like 2A (Mus musculus) (UniProt Q9JJF9); experiment: Inhibition of SPPL2a in mouse whole blood assessed as […] in CD74/p8 NTF accumulation at 4 uM incubated for 5 hrs by flow cytometric analysis based assay; format: tissue-based
T1 sequence (whole entry): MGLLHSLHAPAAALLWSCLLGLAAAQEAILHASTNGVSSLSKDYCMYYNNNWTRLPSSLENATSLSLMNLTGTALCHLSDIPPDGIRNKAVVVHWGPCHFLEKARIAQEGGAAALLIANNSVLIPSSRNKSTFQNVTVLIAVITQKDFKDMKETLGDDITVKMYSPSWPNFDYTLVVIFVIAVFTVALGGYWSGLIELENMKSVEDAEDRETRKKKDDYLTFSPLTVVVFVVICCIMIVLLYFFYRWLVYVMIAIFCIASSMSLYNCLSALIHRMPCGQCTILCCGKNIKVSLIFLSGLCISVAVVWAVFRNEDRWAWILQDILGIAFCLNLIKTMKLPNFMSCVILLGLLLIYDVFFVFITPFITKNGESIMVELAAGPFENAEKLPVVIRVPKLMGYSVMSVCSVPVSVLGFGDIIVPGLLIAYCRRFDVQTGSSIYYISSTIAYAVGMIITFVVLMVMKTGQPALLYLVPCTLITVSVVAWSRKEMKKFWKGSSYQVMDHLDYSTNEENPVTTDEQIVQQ

[5] = target: T2, Signal peptide peptidase-like 2A (Mus musculus, UniProt Q9JJF9); experiment: Inhibition of mouse SPPL2a cotransfected with EGFP-NLP-fused TNFalpha (1 to 77 residues)-NTF incubated for 24 hrs by Hoechst staining based Cellomics ArrayScan analysis
T2 sequence (Q9JJF9 whole entry): T1 sequence (whole entry)

[6] = Volume of distribution in Balb/c mouse at 5 mg/kg, iv and 20 mg/kg, po by LC/MS/MS analysis; format: ADME, organism-based; details: in vivo; procedure, shortened: as §1
[7] = Drug uptake in mouse spleen at 30 mg/kg, po measured after 4 hrs by LC/MS/MS analysis; format: ADME, organism-based; details: read-out: Drug uptake; procedure, shortened: as §2
Gamma-secretase = experiment: Inhibition of gamma-secretase (unknown origin) expressed in HEK293 cells cotransfected with Notch1-VP16-GAL4 fusion and Gal4 luciferase reporter plasmid incubated for 24 hrs by luciferase reporter gene assay luminescence assay; format: cell-based, Homo sapiens
[8] = target: T3, Signal peptide peptidase-like 2B (Homo sapiens, UniProt Q8TCT7); experiment: Inhibition of SPPL2b in human U2OS cells cotransfected with EGFP-labeled TNFalpha (1 to 76 residues)-NTF incubated for 24 hrs by Hoechst staining based Cellomics ArrayScan analysis; format: cell-based
T3 sequence (Q8TCT7 whole entry): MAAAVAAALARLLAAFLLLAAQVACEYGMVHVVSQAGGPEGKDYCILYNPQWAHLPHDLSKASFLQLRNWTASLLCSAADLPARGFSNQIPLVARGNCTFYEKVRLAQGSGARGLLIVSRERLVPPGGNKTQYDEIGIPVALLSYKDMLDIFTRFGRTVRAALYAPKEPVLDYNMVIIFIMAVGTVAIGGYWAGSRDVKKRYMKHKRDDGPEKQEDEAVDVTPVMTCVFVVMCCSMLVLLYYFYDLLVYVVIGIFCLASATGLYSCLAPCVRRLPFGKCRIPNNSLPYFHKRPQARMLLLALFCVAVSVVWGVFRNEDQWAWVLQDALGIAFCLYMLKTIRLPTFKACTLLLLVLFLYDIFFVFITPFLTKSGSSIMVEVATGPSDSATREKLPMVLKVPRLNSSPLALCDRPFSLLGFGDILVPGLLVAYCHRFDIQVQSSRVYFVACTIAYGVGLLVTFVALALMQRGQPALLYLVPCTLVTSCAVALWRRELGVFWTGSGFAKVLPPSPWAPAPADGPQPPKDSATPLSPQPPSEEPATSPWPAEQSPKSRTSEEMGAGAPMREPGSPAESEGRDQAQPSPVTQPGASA

[9] = Drug uptake in mouse spleen at 100 mg/kg, po measured after 4 hrs by LC/MS/MS analysis; format: ADME, organism-based; details: read-out: Drug uptake; procedure, shortened: as §2
[10] = Half life in Balb/c mouse at 5 mg/kg, iv and 20 mg/kg, po by LC/MS/MS analysis; format: ADME, organism-based; details: in vivo; procedure, shortened: as §1
[11] = Drug uptake in mouse spleen at 10 mg/kg, po measured after 4 hrs by LC/MS/MS analysis; format: ADME, organism-based; details: read-out: Drug uptake; procedure, shortened: as §2
[12] = Total plasma concentration in mouse at 100 mg/kg, po measured after 4 hrs by LC/MS/MS analysis; format: ADME, organism-based; procedure, shortened: as §2
[13] = target: T2, Signal peptide peptidase-like 2A; experiment: Inhibition of SPPL2a in Balb/c mouse A20 cells assessed as […] in CD74/p8 NTF accumulation incubated for overnight by Western blot analysis; format: cell-based
Procedure, shortened: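 Endogenous CD74/p8 NTF processing in mouse B cell line A20 measured by quantitative Western blot; IC50 derived.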

[14] = Total plasma concentration in mouse at 10 mg/kg, po measured after 4 hrs by LC/MS/MS analysis; format: ADME, organism-based; procedure, shortened: as §2

Question: Which results are given for CC(C)(C)c1ccc(S(=O)(=O)N(C[C@H](O)[C@@H](N)c2ccc(OC(F)(F)F)cc2)C2CCC2)cc1?
Answer: bioavailability [1]: 35%; concentration at 4 h [2]: 0.25 µM; AUC/dose [3]: 282 nM·h; inhibition [4]: Active; IC50 [5]: 0.005 µM; Vd [6]: 12.3 L/kg; concentration at 4 h [7]: 12.7 µM; IC50 (Gamma-secretase): 1.3 µM; IC50 [8]: 0.27 µM; concentration at 4 h [9]: 53.3 µM; half-life [10]: 5 h; concentration at 4 h [11]: 6 µM; concentration at 4 h [12]: 1.17 µM; IC50 [13]: 0.15 µM; concentration at 4 h [14]: 0.12 µM
